Measurements reported in article PMC9860122 (The Journal of Biological Chemistry, 2022).
Residue numbers refer to the chain shown, from its start. Like-named read-outs stand apart in the source and are kept apart here.

Key:
NmeIPMSR470Q [1] = molecular target: T1, NmeIPMSR470Q (Neisseria meningitidis serogroup B, UniProt Q9JZG1, R470Q); assay: DTP-coupled kinetic assay; format: biochemical; conditions: homodimer R470Q, apparent Km
T1 sequence (Q9JZG1 1-517 R470Q): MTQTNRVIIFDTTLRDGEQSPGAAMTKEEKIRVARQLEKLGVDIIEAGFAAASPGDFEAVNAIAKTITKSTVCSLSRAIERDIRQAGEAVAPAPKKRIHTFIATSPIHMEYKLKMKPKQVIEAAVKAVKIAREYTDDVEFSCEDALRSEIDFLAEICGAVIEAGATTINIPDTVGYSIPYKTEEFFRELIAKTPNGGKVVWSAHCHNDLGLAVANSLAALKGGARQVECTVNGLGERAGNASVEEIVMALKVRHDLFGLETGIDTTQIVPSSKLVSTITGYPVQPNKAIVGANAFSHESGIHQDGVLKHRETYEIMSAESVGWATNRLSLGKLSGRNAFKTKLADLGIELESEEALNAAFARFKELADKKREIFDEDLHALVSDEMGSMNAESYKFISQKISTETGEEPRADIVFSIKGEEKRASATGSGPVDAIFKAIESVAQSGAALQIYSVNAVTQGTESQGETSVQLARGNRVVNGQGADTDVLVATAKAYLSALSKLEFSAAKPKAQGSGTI
Outline: (§1)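 E. coli BL21(DE3)-expressed enzyme, TEV-cleaved and SEC-purified; variant homodimers taken as the StrepTrap flow-through. CoA release monitored with DTP at 324 nm (ε = 1.98 × 10⁴ l × M⁻¹ cm⁻¹), 25 °C. Mix: 100 μM DTP, 20 mM KCl, 20 mM MgCl₂, 3.0 × 10⁻² μM enzyme, 50 mM HEPES pH 7.5, started with α-KIV. One substrate held at 300 μM, the other varied.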

NmeIPMSR32Q [2] = molecular target: T2, NmeIPMSR32Q (Neisseria meningitidis serogroup B, UniProt Q9JZG1, R32Q); assay: DTP-coupled kinetic assay; format: biochemical; conditions: homodimer R32Q, apparent Km
T2 sequence (Q9JZG1 1-517 R32Q): T1 sequence (Q9JZG1 1-517 R470Q) with R32Q, Q470R
Outline: as §1

NmeIPMS [3] = molecular target: T3, NmeIPMS (Neisseria meningitidis serogroup B, UniProt Q9JZG1); assay: DTP-coupled kinetic assay; format: biochemical; conditions: read-out: Km^KIV; WT NmeIPMS; apparent Km; AcCoA fixed at 300 μM; 25 °C, pH 7.5
T3 sequence (Q9JZG1 1-517): T1 sequence (Q9JZG1 1-517 R470Q) with Q470R
Outline: as §1

NmeIPMS [4] = molecular target: T3, NmeIPMS; assay: waterLOGSY NMR Leu binding assay
Outline: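 Leu titrated at 0, 50, 150, 250, 500 and 750 μM in 10 mM HEPES pH 8.0, 3 mM MgCl₂, 3 mM KCl, 10% D₂O. Each sample recorded first without enzyme, then with 10 μM untagged enzyme. ¹H spectra at 600 MHz, 25 °C, without a water flipback pulse. KD fitted from the isotherm of corrected waterLOGSY intensity change against ligand concentration.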

NmeIPMSR470Q [5] = molecular target: T1, NmeIPMSR470Q; assay: Leu inhibition assay; format: biochemical
NmeIPMSR32Q [6] = molecular target: T2, NmeIPMSR32Q; assay: Leu inhibition assay; format: biochemical
NmeIPMSR470Q [7] = molecular target: T1, NmeIPMSR470Q; assay: waterLOGSY NMR Leu binding assay
NmeIPMSR470Q^hetero = molecular target: T4, NmeIPMSR470Q^hetero (Neisseria meningitidis serogroup B, UniProt Q9JZG1, R470Q); assay: waterLOGSY NMR Leu binding assay
T4 sequence (Q9JZG1 1-517 R470Q): T1 sequence (Q9JZG1 1-517 R470Q)
T4 sequence (Q9JZG1 1-517): T1 sequence (Q9JZG1 1-517 R470Q) with Q470R

NmeIPMSR32Q [8] = molecular target: T2, NmeIPMSR32Q; assay: waterLOGSY NMR Leu binding assay
NmeIPMSR32Q^hetero = molecular target: T5, NmeIPMSR32Q^hetero (Neisseria meningitidis serogroup B, UniProt Q9JZG1, R32Q); assay: waterLOGSY NMR Leu binding assay
T5 sequence (Q9JZG1 1-517 R32Q): T1 sequence (Q9JZG1 1-517 R470Q) with R32Q, Q470R
T5 sequence (Q9JZG1 1-517): T1 sequence (Q9JZG1 1-517 R470Q) with Q470R

[9] = read-out: Km^AcCoA, α-KIV fixed at 300 μM
[10] = read-out: Km^KIV, AcCoA fixed at 300 μM

For `CC(=O)SCCNC(=O)CCNC(=O)[C@H](O)C(C)(C)COP(=O)(O)OP(=O)(O)OC[C@H]1O[C@@H](n2cnc3c(N)ncnc32)[C@H](O)[C@@H]1OP(=O)(O)O` [AcCoA, acetyl-coenzyme A], the Km (NmeIPMSR470Q [1]; [9]) was 48 ± 3 µM and the Km (NmeIPMSR32Q [2]; [9]) was 40 ± 5 µM.
`CC(C)C(=O)C(=O)O` [KIV, α-ketoisovalerate] showed a Km (NmeIPMS [3]) of 37 ± 5 µM, a Km (NmeIPMSR470Q [1]; [10]) of 53 ± 6 µM and a Km (NmeIPMSR32Q [2]; [10]) of 47 ± 3 µM.
With `CC(C)C[C@H](N)C(=O)O` [Leu, leucine] the Kd (NmeIPMS [4]) was 376 ± 48 µM, the Ki (NmeIPMSR470Q [5]) was > 100 µM and the Ki (NmeIPMSR32Q [6]) was > 100 µM. It also gave a Kd (NmeIPMSR470Q [7]) of 386 ± 72 µM, a Kd (NmeIPMSR470Q^hetero) of 370 ± 55 µM and a Kd (NmeIPMSR32Q [8]) of 352 ± 37 µM. For the same molecule, the Kd (NmeIPMSR32Q^hetero) was 324 ± 65 µM.
